Series [1] can be described thus: Neurotoxicity in CF-1 mouse at 300 mg/kg, ip measured after 0.5 hrs by rotarod test. Format: toxicity, organism-based. The conditions noted are these: in vivo. In outline: (§1)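 Mice dosed i.p. were placed on a 1 in. knurled rod turning at 6 rpm. Toxicity was scored as failure to keep balance for at least 1 min, i.e. falling off three or more times. Results are reported as animals showing toxicity / animals tested at each time point.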
(In general: The rotarod test checks motor coordination on a turning rod.)

Series [2] deals with Rattus norvegicus. Nature of the series: Anticonvulsant activity in Sprague-Dawley rat model of maximal electroshock-induced seizure assessed as suppression of tonic hind limb extension at 30 mg/kg, po measured at 4 hrs post dose. Format: functional, organism-based. In outline: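 Rats given 30 mg/kg p.o. and tested by maximal electroshock at 150 mA. Scored as number protected / number tested (4 per group) at 0.25, 0.5, 1, 2 and 4 h after dosing.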
On the technique in general: The maximal electroshock test induces tonic seizures with an electrical stimulus.

Series [3] has as its system Mus musculus. Nature of the series: Anticonvulsant activity in CF-1 mouse model of maximal electroshock-induced seizure assessed as suppression of tonic hind limb extension at 100 mg/kg, ip measured at 0.25 hrs post dose. It is filed as functional, organism-based. In outline:
(§2)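 Mice dosed i.p. and given maximal electroshock at 50 mA. Read-out is protection, reported as number protected / number tested at 0.25, 0.5, 1 and 4 h after dosing.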

Series [4] is described as follows: Neurotoxicity in Sprague-Dawley rat at 100 mg/kg, ip measured after 0.25 hrs by rotarod test. Particulars: in vivo. Format: toxicity, organism-based. In outline: (§3)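 Rat neurotoxicity after i.p. or p.o. dosing was scored as animals impaired / animals tested at each time point. For p.o. dosing, TD50 was obtained by probit analysis.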
The test system of series [5] is Mus musculus. Nature of the series: Anticonvulsant activity in ip dosed CF-1 mouse model of maximal electroshock-induced seizure assessed as time required for suppression of tonic hind limb extension. Format: functional.
The subject of series [6] is Rattus norvegicus. Nature of the series: Anticonvulsant activity in hippocampal kindling Sprague-Dawley rat model assessed as after discharge time at 100 mg/kg, ip administered as single dose measured after 45 mins. It is filed as functional. In outline: (§4)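 Rats implanted with a hippocampal electrode and kindled with suprathreshold trains (200 µA, 10 s, 50 Hz) every 30 min for 6 h on alternate days until fully kindled. One week later they received a single i.p. dose. Seizure score (Racine scale) and afterdischarge duration were recorded at 0–135 min and compared with the control stimulus given 15 min before dosing; each animal served as its own control. Values are mean ± SEM.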

Series [7] can be described thus: Neurotoxicity in Sprague-Dawley rat at 300 mg/kg, ip measured after 4 hrs by rotarod test. It is filed as toxicity, organism-based. Particulars: in vivo. Summed up:
as §3

Series [8] concerns Astrocyte. Nature of the series: Cytotoxicity against mouse astrocytes assessed as effect on cell proliferation at 10 to 200 uM after 72 hrs by crystal violet staining based spectrophotometric method. In outline: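 Proliferation in mouse astrocyte line: 1×10^4 cells per well, exposed 24 h after seeding to 10–200 µM for 72 h. Fixed in 3.7% formaldehyde, stained 10 min with 0.01% crystal violet, dye eluted with methanolic citric acid/sodium citrate, OD at 540 nm.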

Series [9] in a line: Neurotoxicity in CF-1 mouse at 220 mg/kg, ip measured after 4 hrs by rotarod test. It is filed as toxicity, organism-based. Particulars: in vivo. Summed up: as §1
Series [10] has as its system Rattus norvegicus. Nature of the series: Anticonvulsant activity in po dosed Sprague-Dawley rat model of maximal electroshock-induced seizure assessed as suppression of tonic hind limb extension. It is filed as functional. In outline: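 Rats dosed p.o. and tested by MES at 150 mA. ED50 derived by probit analysis from quantitative dose groups, run at the time of peak effect (hours).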

Series [11] can be described thus: Protection index, ratio of TD50 for neurotoxicity in ip dosed CF-1 mouse to ED50 for anticonvulsant activity in CF-1 mouse model of maximal electroshock-induced seizure. The conditions noted are these: in vivo, read-out: Ratio TD50/ED50. It is filed as toxicity, organism-based.
The subject of series [12] is Rattus norvegicus. Nature of the series: Anticonvulsant activity in hippocampal kindling Sprague-Dawley rat model assessed as decrease of seizure score at 100 mg/kg, ip administered as single dose measured up to 135 mins. It is filed as functional, organism-based. In outline:
as §4

For series [13], the system named is Mus musculus. Nature of the series: Anticonvulsant activity in CF-1 mouse model of maximal electroshock-induced seizure assessed as suppression of tonic hind limb extension at 110 mg/kg, ip measured at 0.5 hrs post dose. It is filed as functional, organism-based. Summed up: as §2
Series [14] has as its system Rattus norvegicus. Nature of the series: Anticonvulsant activity in hippocampal kindling Sprague-Dawley rat model assessed as after discharge time at 100 mg/kg, ip administered as single dose measured after 75 mins. It is filed as functional. Summed up:
as §4

In series [15] the test system is Rattus norvegicus. Nature of the series: Anticonvulsant activity in hippocampal kindling Sprague-Dawley rat model assessed as after discharge time at 100 mg/kg, ip administered as single dose measured after 135 mins. Format: functional. In outline: as §4
The subject of series [16] is Rattus norvegicus. Nature of the series: Anticonvulsant activity in hippocampal kindling Sprague-Dawley rat model assessed as after discharge time at 50 mg/kg, ip administered as single dose measured immediately. Format: functional. Summed up: as §4
Series [17] in a line: Neurotoxicity in po dosed Sprague-Dawley rat by rotarod test. It is filed as toxicity, organism-based. Particulars: in vivo. In outline:
as §3

In series [18] the test system is Rattus norvegicus. Nature of the series: Anticonvulsant activity in hippocampal kindling Sprague-Dawley rat model assessed as after discharge time at 50 mg/kg, ip administered as single dose measured after 15 mins. Format: functional. In outline:
as §4

Series [19] has as its system Astrocyte. Nature of the series: Cytotoxicity against mouse astrocytes at 10 to 200 uM after 24 hrs by neutral red staining based microscopic analysis. It is filed as cell-based. Summed up: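 Mouse astrocyte line seeded at 1×10^4 per well, treated 24 h later with 10–200 µM for 24 h. Medium then replaced with neutral red (4 µg ml⁻¹) in EMEM with 5% FBS for 3 h. Cells washed, dye extracted in ethanol/water/acetic acid, A540 read. Cytotoxicity (%) = (1 − sample A540/control A540) × 100.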

The test system of series [20] is Mus musculus. Nature of the series: Anticonvulsant activity in ip dosed CF-1 mouse model of maximal electroshock-induced seizure assessed as suppression of tonic hind limb extension. Format: functional. Particulars: CF-1, ip.
A short description of series [21]: Neurotoxicity in CF-1 mouse at 220 mg/kg, ip measured after 1 hr by rotarod test. It is filed as toxicity, organism-based. Particulars: in vivo. Summed up: as §1
The nature of series [22]: Neurotoxicity in ip dosed CF-1 mouse by rotarod test. It is filed as toxicity, organism-based. The conditions noted are these: in vivo. Summed up:
as §1

Series [23] has as its system Astrocyte. Nature of the series: Cytotoxicity against mouse astrocytes at 10 to 200 uM after 24 hrs by MTT assay. It is filed as cell-based. Summed up: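 Mouse astrocyte line (CRL-2541) grown in DMEM with 10% FBS at 37 °C, 5% CO2. Seeded at 1×10^4 per well in 1% FBS medium, treated with 10–200 µM for 24 h against vehicle controls. MTT reagent added for 4 h at 37 °C, crystals dissolved, absorbance read at 570 nm.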
In general terms: Formazan colour is commonly taken as a measure of viable cells.

The test system of series [24] is Rattus norvegicus. Nature of the series: Anticonvulsant activity in hippocampal kindling Sprague-Dawley rat model assessed as after discharge time at 100 mg/kg, ip administered as single dose measured after 15 mins. Format: functional. In outline:
as §4

Series [25] is described as follows: Neurotoxicity in Sprague-Dawley rat assessed as abnormal behavior at 100 mg/kg, ip administered as single dose measured after 0.25 hrs by rotarod test. Format: toxicity, organism-based. The conditions noted are these: in vivo. In outline:
as §3

Series [26] is described as follows: Neurotoxicity in Sprague-Dawley rat at 30 mg/kg, ip measured after 4 hrs by rotarod test. Format: toxicity, organism-based. Particulars: in vivo. Summed up: as §3
The nature of series [27]: Neurotoxicity in Sprague-Dawley rat at 300 mg/kg, ip measured after 0.25 hrs by rotarod test. It is filed as toxicity, organism-based. The conditions noted are these: in vivo. Summed up:
as §3

Series [28] deals with Rattus norvegicus. Nature of the series: Anticonvulsant activity in hippocampal kindling Sprague-Dawley rat model assessed as after discharge time at 100 mg/kg, ip administered as single dose measured after 105 mins. Format: functional. Summed up:
as §4

The nature of series [29]: Neurotoxicity in CF-1 mouse at 100 mg/kg, ip measured after 0.25 hrs by rotarod test. It is filed as toxicity, organism-based. Particulars: in vivo. Summed up:
as §1

A short description of series [30]: Neurotoxicity in Sprague-Dawley rat at 300 mg/kg, ip measured after 2 hrs by rotarod test. It is filed as toxicity, organism-based. Particulars: in vivo. Summed up:
as §3

Series [31] has as its system Mus musculus. Nature of the series: Anticonvulsant activity in CF-1 mouse model of maximal electroshock-induced seizure assessed as suppression of tonic hind limb extension at 110 mg/kg, ip measured at 0.25 hrs post dose. Format: functional, organism-based. Summed up:
as §2

The structures appear in SMILES notation. Activity calls are given as the source filed them.

As to `CCC(O)CNC(=O)COc1c(C)cccc1C` (stereo unspecified), the Activity entry is on record as “Toxic” in series [1] and “Active” in series [4]. In addition, the outcome with Rattus norvegicus [2] was inactive. For the same molecule, the result in the series on Mus musculus [3] was Active.
For `Cc1cccc(C)c1OCC(=O)N[C@H](C)CO`, the Time in the series on Mus musculus [5] was 0.25 h; with Rattus norvegicus [6] it was 86 s; with Rattus norvegicus [14], 80 s; with Rattus norvegicus [15] it was 76 s; with Rattus norvegicus [16] it was 72 s; with Rattus norvegicus [18], 71 s. The Time in the series on Rattus norvegicus [24] worked out at 48 s; with Rattus norvegicus [28] it was 77 s. The Activity result was “Toxic” in series [7]; “Non-Toxic” with Astrocyte [8]; “Non-Toxic” in series [9]; “Non-Toxic” in the series with Astrocyte [19]; “Non-Toxic” in [21]; “Non-Toxic” in the series on Astrocyte [23]. The Activity result in [25] is reported as “Toxic”; in series [26] it was “Non-Toxic”; in series [27], “Toxic”; in [29] it was “Non-Toxic”; in series [30], “Toxic”. The ED50 worked out at 12 mg/kg with Rattus norvegicus [10] and 97.9 mg/kg with Mus musculus [20]. Moreover, the selectivity ratio in series [11] was 1.43. Further, the result in the series on Rattus norvegicus [12] and in the series with Mus musculus [31] was Active. Further, the outcome in the series on Mus musculus [13] was inactive. The TD50 in series [17] is over 500 mg/kg; in series [22] it was 140 mg/kg.

A word on the ED50: it is the dose that gives a 50% effect, or the effect in half of the subjects. Broadly, the TD50 is the 50% point of the dose-response relation for the toxic effect studied.

Values taken from ChEMBL document CHEMBL4368872, “Synthesis and anticonvulsant activity of phenoxyacetyl derivatives of amines, including aminoalkanols and amino acids” (Medchemcomm, 2018).
